Several values for one entry are separate records, joined by “and”; a condition that tells them apart may be missing. Equal entries are not always repeated. Entries after “also recorded” stand apart in the source; their conditions may differ. Structures can show the parent of a compound that is named as a salt. Where two headings read alike, the source gives them in different places.
Tests used:
[1] = system: bone marrow polychromatic erythrocytes; assay: In vivo micronucleus assay, bone marrow PCEs; set-up: species or system CD-1 mice; settings: for Mortality: dose range finding
In short: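 Crl:CD-1(ICR) mice were gavaged for three consecutive days in 1% methylcellulose at 10 mL/kg. Dose-range phases used 3/sex/group: parent at 500–2000 mg/kg, amine salt at 125–2000 mg/kg/day. Definitive phases used 6/sex (parent) or 5/sex (amine), with MMS 40 mg/kg/day as positive control. Micronuclei were scored in 2000 bone marrow PCEs per animal, and the PCE/total erythrocyte ratio was used for cytotoxicity.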

liver cells = assay: In vivo alkaline comet assay, liver; set-up: species or system CD-1 mice; settings: males: 125, 250, 500 mg/kg bw; females: 250, 500, 1000 mg/kg bw (oral)
In short: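 Run on the same Crl:CD-1(ICR) mice as the micronucleus study, 5/sex/group. Animals received the salt of the secondary amine hydrolysis product by oral gavage for three consecutive days, with 1% methylcellulose as vehicle control. Liver cells were analysed by alkaline single-cell gel electrophoresis, scoring % tail DNA and counting "clouds" (hedgehogs) against vehicle controls.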

[2] = system: human peripheral blood lymphocytes (HPBL); assay: In vitro chromosome aberration test
[3] = Pharmacokinetics after single iv or oral S2227 in rats; assay type: in vivo, Sprague-Dawley rats; settings: for AUC(0-t) / Cmax / Tmax / half-life: Sprague-Dawley, rat; for AUC(0-t) / Cmax / Tmax / half-life / AUC0-last/dose: plasma
In short: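 IV dosing: 4 male and 4 female Sprague-Dawley rats given a 1 mg/kg bolus in PEG 400, with blood sampled at about 0, 2, 5, 10 and 30 min and 1, 2, 4 and 8 h. Oral dosing: 4/sex/group gavaged at 10, 30 or 100 mg/kg in 1% methylcellulose, with blood sampled at about 0, 15 and 30 min and 1, 2, 4, 8 and 24 h. Plasma was assayed for parent and metabolites.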

[4] = In vitro metabolism in liver microsomes; assay type: in vitro ADME, Sprague-Dawley rat; settings: Rat (20 min), positive ionization
[5] = Pharmacokinetics of S2227 and M179 hydrochloride in mice; assay type: in vivo, male CD-1 mice; settings: for AUC(0-t): male, CD-1, mouse, plasma, po
In short: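 Two groups of 28 male Crl:CD-1(ICR) mice were gavaged with a 1% methylcellulose suspension of either parent (30 mg/kg) or the equimolar secondary amine hydrochloride (20 mg/kg). Blood was taken by cardiac puncture from 4 mice/group/time point at about 15 and 30 min and 1, 2, 4, 8 and 24 h. Plasma levels of parent and metabolites gave Cmax and AUClast.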

[6] = In vitro metabolism in liver microsomes; assay type: in vitro ADME; settings: Human (60 min), positive ionization
[7] = In vitro metabolism in liver microsomes; assay type: in vitro ADME; settings: Dog (60 min), positive ionization
[8] = In vitro metabolism in liver microsomes; assay type: in vitro ADME, Gottingen pig; settings: Pig (10 min), positive ionization
[9] = Pharmacokinetics after single iv or oral S2227 in dogs; assay type: in vivo, beagle dogs; settings: for AUC0-last ratio M179/S2227 / AUC0-last/dose: Dog (M); for AUC(0-t) / Cmax / Tmax / half-life: male, beagle, dog; for AUC(0-t) / Cmax / Tmax / half-life / AUC0-last/dose: plasma
[10] = system: S. typhimurium strains TA98, TA100, TA1535, TA1537 and E. coli strain WP2 uvrA; assay: Bacterial reverse mutation test; assay type: cell-based; settings: 50-5000 μg/plate, initial and confirmatory plate incorporation, ±S9
In short: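 OECD 471 design, run with and without Aroclor 1254-induced male Sprague-Dawley rat liver S9 (9000 × g fraction). The parent compound was tested by plate incorporation and pre-incubation at 63–1000 µg/plate. The secondary amine hydrolysis product (hydrochloride) was tested by plate incorporation only, in an initial toxicity-mutation phase and a confirmatory phase, at nominal 50–5000 µg/plate. Positive and vehicle controls ran concurrently.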

[11] = ref Chi, unpublished results, cited from earlier work
CYP2C19 = CYP2C19 (Homo sapiens, UniProt P33261); settings: 10 μM, spectrofluorimetric substrates; ref Arthur, unpublished results; cited from earlier work
[12] = 28-day and 22-week rat and 28-day dog studies; cited from earlier work

CYP2C19, sequence (P33261 whole entry): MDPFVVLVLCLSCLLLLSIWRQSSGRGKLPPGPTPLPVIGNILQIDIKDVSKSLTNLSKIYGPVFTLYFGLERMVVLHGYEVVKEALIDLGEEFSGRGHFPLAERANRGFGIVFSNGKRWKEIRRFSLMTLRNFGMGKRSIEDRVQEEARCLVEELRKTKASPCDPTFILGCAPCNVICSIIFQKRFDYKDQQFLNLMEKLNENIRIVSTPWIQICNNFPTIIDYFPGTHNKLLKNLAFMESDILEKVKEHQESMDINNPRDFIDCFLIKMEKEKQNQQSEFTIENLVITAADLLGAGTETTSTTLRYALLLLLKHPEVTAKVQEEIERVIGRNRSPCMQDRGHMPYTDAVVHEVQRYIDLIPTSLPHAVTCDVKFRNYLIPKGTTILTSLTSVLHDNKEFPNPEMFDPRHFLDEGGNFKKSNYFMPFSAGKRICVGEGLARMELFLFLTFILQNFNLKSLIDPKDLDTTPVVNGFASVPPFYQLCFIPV

c1csc(CNc2cc[nH]n2)c1 [M179, N-(2-thienylmethyl)-1H-pyrazol-3-amine]
Micronucleus formation (in vivo) ([1]; males: 125, 250, 500 mg/kg bw, females: 250, 500, 1000 mg/kg bw (oral)): did not induce micronuclei; also recorded: Negative | DNA damage (in vivo), liver Comet assay (liver cells): negative (non-DNA damaging); also recorded: Negative | Chromosome aberration (in vitro) ([2]; 280-2160 μg/mL 4 h -S9, 100-1840 μg/mL 4 h +S9, 25-280 μg/mL 20 h -S9): Positive (4 h,⿿S9) | induction of structural aberrations ([2]; S9-activated test system): negative | induction of numerical aberrations ([2]; non-activated and S9-activated test systems): negative | induction of structural aberrations ([2]; non-activated test system): positive | AUC0-last ratio M179/S2227 ([3]; S2227 iv 1.0 mg/kg, Rat (F)): 0.042 | AUC0-last ratio M179/S2227 ([3]; S2227 iv 1.0 mg/kg, Rat (M)): 0.040 | AUC0-last ratio M179/S2227 ([3]; S2227 oral gavage 10 mg/kg, Rat (F)): 48.9 | AUC0-last ratio M179/S2227 ([3]; S2227 oral gavage 10 mg/kg, Rat (M)): 155 | AUC0-last ratio M179/S2227 ([3]; S2227 oral gavage 30 mg/kg, Rat (F)): 86.2 | AUC0-last ratio M179/S2227 ([3]; S2227 oral gavage 30 mg/kg, Rat (M)): 98.6 | AUC0-last ratio M179/S2227 ([3]; S2227 oral gavage 100 mg/kg, Rat (F)): 38.1 | AUC0-last ratio M179/S2227 ([3]; S2227 oral gavage 100 mg/kg, Rat (M)): 69.9 | AUC(0-t) ([3]; female, iv, 1 mg/kg): 0.0126 ± 0.00502 µg·h/mL | Cmax ([3]; female, iv, 1 mg/kg): 0.014 ± 0.00484 µg/mL | Tmax ([3]; female, iv, 1 mg/kg): 0.13 h | half-life ([3]; female, iv, 1 mg/kg): 0.82 h | AUC(0-t) ([3]; female, po, 10 mg/kg): 0.384 ± 0.267 µg·h/mL | Cmax ([3]; female, po, 10 mg/kg): 0.407 ± 0.289 µg/mL | Tmax ([3]; female, po, 10 mg/kg): 0.44 h | half-life ([3]; female, po, 10 mg/kg): 1.02 h | AUC(0-t) ([3]; female, po, 30 mg/kg): 2.51 ± 1.7 µg·h/mL | Cmax ([3]; female, po, 30 mg/kg): 1.54 ± 1.05 µg/mL | Tmax ([3]; female, po, 30 mg/kg): 0.75 h | half-life ([3]; female, po, 30 mg/kg): 1.06 h | AUC(0-t) ([3]; female, po, 100 mg/kg): 5.98 ± 0.745 µg·h/mL | Cmax ([3]; female, po, 100 mg/kg): 1.77 ± 0.457 µg/mL | Tmax ([3]; female, po, 100 mg/kg): 0.83 h | half-life ([3]; female, po, 100 mg/kg): 1.84 h | AUC(0-t) ([3]; male, iv, 1 mg/kg): 0.00878 ± 0.00197 µg·h/mL | Cmax ([3]; male, iv, 1 mg/kg): 0.0151 ± 0.00323 µg/mL | Tmax ([3]; male, iv, 1 mg/kg): 0.11 h | half-life ([3]; male, iv, 1 mg/kg): 0.28 h | AUC(0-t) ([3]; male, po, 10 mg/kg): 0.254 ± 0.102 µg·h/mL | Cmax ([3]; male, po, 10 mg/kg): 0.189 ± 0.0945 µg/mL | Tmax ([3]; male, po, 10 mg/kg): 0.5 h | half-life ([3]; male, po, 10 mg/kg): 1.12 h | AUC(0-t) ([3]; male, po, 30 mg/kg): 0.614 ± 0.201 µg·h/mL | Cmax ([3]; male, po, 30 mg/kg): 0.29 ± 0.115 µg/mL | Tmax ([3]; male, po, 30 mg/kg): 0.75 h | half-life ([3]; male, po, 30 mg/kg): 1.29 h | AUC(0-t) ([3]; male, po, 100 mg/kg): 3.5 ± 0.813 µg·h/mL | Cmax ([3]; male, po, 100 mg/kg): 5.64 µM and 1010 ng/mL | Tmax ([3]; male, po, 100 mg/kg): 1.13 h | half-life ([3]; male, po, 100 mg/kg): 1.83 h | AUC0-last/dose ([3]; dosed S2227 iv 1.0 mg/kg, Rat (F)): 12.6 ng·h/mL/mg/kg | AUC0-last/dose ([3]; dosed S2227 iv 1.0 mg/kg, Rat (M)): 8.78 ng·h/mL/mg/kg | AUC0-last/dose ([3]; dosed S2227 oral gavage 10 mg/kg, Rat (F)): 38.4 ng·h/mL/mg/kg | AUC0-last/dose ([3]; dosed S2227 oral gavage 10 mg/kg, Rat (M)): 25.4 ng·h/mL/mg/kg | AUC0-last/dose ([3]; dosed S2227 oral gavage 30 mg/kg, Rat (F)): 83.7 ng·h/mL/mg/kg | AUC0-last/dose ([3]; dosed S2227 oral gavage 30 mg/kg, Rat (M)): 20.5 ng·h/mL/mg/kg | AUC0-last/dose ([3]; dosed S2227 oral gavage 100 mg/kg, Rat (F)): 59.8 ng·h/mL/mg/kg | AUC0-last/dose ([3]; dosed S2227 oral gavage 100 mg/kg, Rat (M)): 35.0 ng·h/mL/mg/kg | relative EIC peak area (%) compared to S2227 peak area at T = 0 min [4]: 6.47% | AUC(0-t) ([5]; 20 mg/kg): 4.37 µg·h/mL | AUC(0-t) ([5]; 30 mg/kg): 0.0276 µg·h/mL | relative EIC peak area (%) compared to S2227 peak area at T = 0 min [6]: 0.91% | relative EIC peak area (%) compared to S2227 peak area at T = 0 min [7]: 10.26% | relative EIC peak area (%) compared to S2227 peak area at T = 0 min [8]: 37.29% | AUC0-last ratio M179/S2227 ([9]; S2227 iv 1.0 mg/kg): 0.007 | AUC0-last ratio M179/S2227 ([9]; S2227 oral gavage 10 mg/kg): 0.187 | AUC0-last ratio M179/S2227 ([9]; S2227 oral gavage 30 mg/kg): 0.139 | AUC0-last ratio M179/S2227 ([9]; S2227 oral gavage 100 mg/kg): 0.243 | AUC(0-t) ([9]; iv, 1 mg/kg): 0.00663 ± 0.0009 µg·h/mL | Cmax ([9]; iv, 1 mg/kg): 0.0052 ± 0.0009 µg/mL | Tmax ([9]; iv, 1 mg/kg): 0.5 h | half-life ([9]; iv, 1 mg/kg): 1.1 h | AUC(0-t) ([9]; po, 10 mg/kg): 0.0222 ± 0.00878 µg·h/mL | Cmax ([9]; po, 10 mg/kg): 0.0102 ± 0.00484 µg/mL | Tmax ([9]; po, 10 mg/kg): 4.67 h | half-life ([9]; po, 10 mg/kg): 4.77 h | AUC(0-t) ([9]; po, 30 mg/kg): 0.031 ± 0.0154 µg·h/mL | Cmax ([9]; po, 30 mg/kg): 0.00681 ± 0.00215 µg/mL | Tmax ([9]; po, 30 mg/kg): 1 h | half-life ([9]; po, 30 mg/kg): 2.27 h | AUC(0-t) ([9]; po, 100 mg/kg): 0.171 ± 0.144 µg·h/mL | Cmax ([9]; po, 100 mg/kg): 129 nM and 23.1 ng/mL | Tmax ([9]; po, 100 mg/kg): 10 h | half-life ([9]; po, 100 mg/kg): 4.69 h | AUC0-last/dose ([9]; dosed S2227 iv 1.0 mg/kg): 6.63 ng·h/mL/mg/kg | AUC0-last/dose ([9]; dosed S2227 oral gavage 10 mg/kg): 2.22 ng·h/mL/mg/kg | AUC0-last/dose ([9]; dosed S2227 oral gavage 30 mg/kg): 1.03 ng·h/mL/mg/kg | AUC0-last/dose ([9]; dosed S2227 oral gavage 100 mg/kg): 1.71 ng·h/mL/mg/kg | Reverse mutation (in vitro) [10]: not mutagenic; also recorded: Negative

c1csc(CNc2cc[nH]n2)c1 [M179 hydrochloride salt, N-(2-thienylmethyl)-1H-pyrazol-3-amine]
Mortality ([1]; females, 2000 mg/kg): 3/3 | Mortality ([1]; males, 1000 mg/kg/day): 2/3 | Mortality ([1]; males, 2000 mg/kg): 3/3 | fold higher exposure of M179 in plasma than after an equimolar dose of S2227 ([5]; oral, mice): 158 fold

CCN(Cc1cccs1)C(=O)COc1ccc(C)cc1 [S5031, 2-(4-methylphenoxy)-N-ethyl-N-(2-thienylmethyl) acetamide]
AUC0-8h ratio (acid/amine) ([11]; jugular vein (JV)): 23.0 | AUC0-8h ratio (amide/acid) ([11]; jugular vein (JV)): 0.013 | AUC0-8h ratio (acid/amine) ([11]; portal vein (PV)): 13.3 | AUC0-8h ratio (amide/acid) ([11]; portal vein (PV)): 0.52

CCNC(=O)C1CC(C)CCC1C(C)C (centres unmarked) [FEMA 3455, N-ethyl-p-menthane-3-carboxamide]
% inhibition of CYP2C19 (CYP2C19): 74% | NOEL [12]: 8 mg/kg/day
